{"source": "paper PMC5647210", "about": "(Cancer immunology, immunotherapy : CII, 2017)", "key": {"HCV1406 TCR": {"system": "HCV1406 TCR", "assay": "Surface plasmon resonance TCR-pMHC binding", "settings": "authors' ranges based on SPR KD"}, "HLA-A2": {"system": "HLA-A2", "settings": "thermal denaturation of peptide-HLA-A2 complexes; cited from earlier work"}, "[1]": {"system": "HCV1406 TCR-transduced T-cells", "assay": "Degranulation CD107a assay", "assay_type": "cell-based, human", "settings": "T2 cells pulsed with 10 μg/mL peptide, 1:1 co-culture, flow cytometry"}, "[2]": {"system": "HCV1406 TCR-transduced T-cells", "assay": "IFNγ release at high, intermediate and low antigen density", "assay_type": "cell-based, human", "settings": "peptide-loaded HepG2 cells, 18 hr, ELISA", "summary_of_the_method": "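Normal-donor PBL transduced with HCV1406 TCR, CD34-enriched and split into CD4+/CD8+ by immunomagnetic selection. HepG2 targets either peptide-pulsed for 2 h or transduced with NS3:1406–1415 minigene–GFP vectors and sorted for high uniform GFP. Co-culture 1:1, 37 °C, 18 h. IFNγ from 1x105 T-cells measured by ELISA in triplicate (mean, SD). CD4+ vs CD8+ compared by unequal-variance two-sample t-tests.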"}}, "data": [{"sequence": "KLLALGINAV [V1408L]", "values": [{"measurement": "affinity category of TCR-pMHC interaction compared to WT", "setting": "HCV1406 TCR", "value": "moderate affinity"}, {"measurement": "Tm of peptide-HLA-A2", "setting": "HLA-A2", "value": 61, "unit": "°C"}]}, {"sequence": "KLTALGINAV [V1408T]", "values": [{"measurement": "affinity category of TCR-pMHC interaction compared to WT", "setting": "HCV1406 TCR", "value": "moderate affinity"}, {"measurement": "degranulation (surface CD107a) of CD4^+ TCR-transduced T-cells", "setting": "[1]", "value": "blunted compared to WT, I1412L, and V1408L"}, {"measurement": "Tm of peptide-HLA-A2", "setting": "HLA-A2", "value": 69, "unit": "°C"}]}, {"sequence": "KLVALGINAV [WT]", "values": [{"measurement": "IFNγ secretion by CD8^+ T-cells, intermediate antigen density", "setting": "[2]", "value": "strong recognition"}, {"measurement": "Tm of peptide-HLA-A2", "setting": "HLA-A2", "value": 64, "unit": "°C"}]}, {"sequence": "KLVALGLNAV [I1412L]", "values": [{"measurement": "affinity category of TCR-pMHC interaction compared to WT", "setting": "HCV1406 TCR", "value": "moderate affinity"}]}, {"sequence": "KLVALGNNAV [I1412N]", "values": [{"measurement": "affinity category of TCR-pMHC interaction compared to WT", "setting": "HCV1406 TCR", "value": "low affinity"}, {"measurement": "Tm of peptide-HLA-A2", "setting": "HLA-A2", "value": 59, "unit": "°C"}]}, {"sequence": "KLVALGVNAV [I1412V]", "values": [{"measurement": "affinity category of TCR-pMHC interaction compared to WT", "setting": "HCV1406 TCR", "value": "moderate affinity"}, {"measurement": "degranulation (surface CD107a) of CD4^+ TCR-transduced T-cells", "setting": "[1]", "value": "blunted compared to WT, I1412L, and V1408L"}]}]}
